Assay results taken from ChEMBL document CHEMBL2321728, “Vectorization efforts to increase Gram-negative intracellular drug concentration: a case study on HldE-K inhibitors” (J Med Chem, 2013).
The source made the active and inactive calls. No cut-off for these calls is given here.

Columns and labels:
Escherichia coli [1] = assay: Antimicrobial activity against wild type Escherichia coli K1 measured after overnight incubation by serial dilution method in presence of erythromycin; assay type: functional
Escherichia coli [2] = assay: Antimicrobial activity against acrAB, tolC-deficient Escherichia coli str. K-12 substr. MG1655 measured after overnight incubation by serial dilution method in presence of erythromycin in iron depleted medium; assay type: functional
Summary of the method: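 MIC in M9 medium supplemented with D-glucose, thiamine, casein and apotransferrin (M9S), which is the iron-depleted medium. Erythromycin at 0.13 μg/mL. Inoculum 5 × 10^5 CFU/mL. Compound serial dilutions in 2% DMSO, overnight at 35 °C, visual read-out.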

Escherichia coli [3] = assay: Antimicrobial activity against acrAB, tolC-deficient Escherichia coli str. K-12 substr. MG1655 measured after overnight incubation by serial dilution method in presence of erythromycin; assay type: functional
[4] = Inhibition of Escherichia coli HldE-kinase preincubated for 30 mins prior to substrate addition measured after 30 mins by luminescence assay
Summary of the method: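 E. coli HldE (3 nM) preincubated with inhibitor for 30 min at room temperature in pH 7.5 Hepes buffer with MnCl2, KCl, Triton X-100, DTT and MBP. Reaction started with 0.2 μM β-heptose 7-phosphate and 0.2 μM ATP, run 30 min at room temperature. Remaining ATP measured by luciferase/luciferin luminescence. IC50 from 6–10 concentrations fitted to a Langmuir model.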

Escherichia coli [5] = assay: Antimicrobial activity against wild type Escherichia coli K1 assessed as inhibition of LPS biosynthesis at 30 ug/ml after 5 hrs by SDS-PAGE analysis; assay type: functional, organism-based
Summary of the method: (§1)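 LB-grown exponential cells (OD about 0.15) diluted to 5 × 10^5 CFU/mL and exposed to compound (water/DMSO 50/50) at 37 °C for about 5 h, to OD 0.2–0.4. OD-normalized pellets lysed in SDS/β-mercaptoethanol at 95–100 °C, then proteinase K 1 h at 55 °C. LPS resolved by 16% SDS-PAGE and silver stained.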

Escherichia coli [6] = assay: Antimicrobial activity against tolC-deficient Escherichia coli K1 measured after overnight incubation by serial dilution method in presence of erythromycin; assay type: functional
Escherichia coli [7] = assay: Antimicrobial activity against wild type Escherichia coli K1 after overnight incubation by checkerboard assay; assay type: functional
Summary of the method: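 Checkerboard against E. coli K1 (018:K1:H7) wild type. Early to log phase preculture suspended in ca-MHB to a final inoculum of 5 × 10^5 CFU/mL. Combined serial dilutions of kanamycin, the unvectorized inhibitor or bis(3-aminopropyl)amine with erythromycin, in 2% DMSO. Incubated overnight at 35 °C; MIC of each combination read by visual inspection.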

Escherichia coli [8] = assay: Antimicrobial activity against tolC-deficient Escherichia coli K1 assessed as inhibition of LPS biosynthesis at 32 ug/ml after 5 hrs by SDS-PAGE analysis; assay type: functional, organism-based; summary of the method: as §1

| SMILES | MIC (Escherichia coli [1]) [µg/mL] | MIC (Escherichia coli [2]) [µg/mL] | MIC (Escherichia coli [3]) [µg/mL] | IC50 [4] [nM] | MIC (Escherichia coli [6]) [µg/mL] | inhibition (Escherichia coli [5]) | MIC (Escherichia coli [7]) [µg/mL] | inhibition (Escherichia coli [8]) |
| --- | --- | --- | --- | --- | --- | --- | --- | --- |
| CCN1CCN(C(=O)NCCOc2ccc3sc(CNc4nncc(-c5c(C)cccc5O)n4)nc3c2)C(=O)C1=O | > 32 | 8 | > 32 | 520 |  |  |  |  |
| NC[C@H]1O[C@H](O[C@H]2[C@H](O)[C@@H](O[C@H]3O[C@H](Cn4cc(CNC(=O)COc5ccc6sc(CNc7nncc(-c8c(Cl)cccc8Cl)n7)nc6c5)nn4)[C@@H](O)[C@H](N)[C@H]3O)[C@H](N)C[C@@H]2N)[C@H](O)[C@@H](O)[C@@H]1O | 8 |  | 4 | 98 | 2 | inactive |  |  |
| NC[C@H]1O[C@H](O[C@H]2[C@H](O)[C@@H](O[C@H]3O[C@H](CO)[C@@H](O)[C@H](N)[C@H]3O)[C@H](N)C[C@@H]2N)[C@H](O)[C@@H](O)[C@@H]1O [KANAMYCIN] |  |  |  |  |  |  | 8 |  |
| Cc1cc(NCCN(C)C)cc(C)c1-c1cnnc(NCc2nc3cc(O)ccc3s2)n1 | > 64 |  | 16 | 780 |  |  |  |  |
| COc1ccc2sc(CNc3nncc(-c4c(C)cc(NCCN(C)C)cc4C)n3)nc2c1 | > 64 |  | 32 | 82 |  |  |  |  |
| NCCCN(CCCN)CCOc1ccc2sc(CNc3nncc(-c4c(Cl)cccc4Cl)n3)nc2c1 | 4 |  |  | 630 | 2 |  |  | inactive |
| O=C(NCCOc1ccc2sc(CNc3nncc(-c4c(Cl)cccc4Cl)n3)nc2c1)[C@@H]1CSC(c2ccccc2O)=N1 | > 32 | > 32 | > 32 | 660 |  |  |  |  |
| Cc1cc(NC(=O)CN(C)C)cc(C)c1-c1cnnc(NCc2nc3cc(O)ccc3s2)n1 | > 64 |  | 16 | 880 |  |  |  |  |
| CC[C@H]1OC(=O)[C@H](C)[C@@H](O[C@H]2C[C@@](C)(OC)[C@@H](O)[C@H](C)O2)[C@H](C)[C@@H](O[C@@H]2O[C@H](C)C[C@H](N(C)C)[C@H]2O)[C@](C)(O)C[C@@H](C)C(=O)[C@H](C)[C@@H](O)[C@]1(C)O [ERYTHROMYCIN] |  |  |  |  |  |  | 16 |  |
| Cc1cc(NCCN(C)C)cc(C)c1-c1cnnc(NCc2nc3cc(OCCN)ccc3s2)n1 | > 64 |  |  | 1400 | > 64 |  |  | inactive |
| COc1ccc2sc(CNc3nncc(-c4c(C)cccc4O)n3)nc2c1 |  |  |  | 69 |  |  |  |  |
| O=S(=O)(NCCOc1ccc2sc(CNc3nncc(-c4c(Cl)cccc4Cl)n3)nc2c1)c1ccc(O)c(O)c1 | > 64 | 2 | 4 | 33 |  |  |  |  |

The next lines start with results.

| MIC (Escherichia coli [1]) [µg/mL] | MIC (Escherichia coli [2]) [µg/mL] | MIC (Escherichia coli [3]) [µg/mL] | IC50 [4] [nM] | MIC (Escherichia coli [6]) [µg/mL] | SMILES | inhibition (Escherichia coli [5]) | MIC (Escherichia coli [7]) [µg/mL] | inhibition (Escherichia coli [8]) |
| --- | --- | --- | --- | --- | --- | --- | --- | --- |
| > 64 | 32 | > 64 | 30 |  | O=C(COc1ccc2sc(CNc3nncc(-c4c(Cl)cccc4Cl)n3)nc2c1)OCc1cc(=O)c(O)cn1O |  |  |  |
| 32 |  |  | 110 | 8 | NCCNCCNC(=O)COc1ccc2sc(CNc3nncc(-c4c(Cl)cccc4Cl)n3)nc2c1 |  |  | inactive |
| > 64 |  |  | 55 |  | O=C(COc1ccc2sc(CNc3nncc(-c4c(Cl)cccc4Cl)n3)nc2c1)NCCO |  |  | Active |
| > 64 | 16 | 16 | 16 |  | CS(=O)(=O)NC(=O)COc1ccc2sc(CNc3nncc(-c4c(Cl)cccc4Cl)n3)nc2c1 |  |  |  |
| 8 |  |  | 510 | 4 | NCCCN(CCCN)C(=O)COc1ccc2sc(CNc3nncc(-c4c(Cl)cccc4Cl)n3)nc2c1 |  |  | inactive |
| > 64 | 1 | 2 | 25 |  | Cn1nc(O)c(=O)nc1SCCOc1ccc2sc(CNc3nncc(-c4c(Cl)cccc4Cl)n3)nc2c1 |  |  |  |
| > 64 |  |  | 19 |  | O=C(O)COc1ccc2sc(CNc3nncc(-c4c(Cl)cccc4Cl)n3)nc2c1 |  |  |  |
| > 64 | 2 | > 64 | 71 |  | O=C(NCCOc1ccc2sc(CNc3nncc(-c4c(Cl)cccc4Cl)n3)nc2c1)c1cc(=O)c(O)co1 |  |  |  |
| 8 |  |  | 580 | 4 | NCCN(CCN)CCNC(=O)COc1ccc2sc(CNc3nncc(-c4c(Cl)cccc4Cl)n3)nc2c1 |  |  | inactive |
| > 64 |  |  | 110 | 32 | CN1CCN(CCOc2ccc3sc(CNc4nncc(-c5c(Cl)cccc5Cl)n4)nc3c2)CC1 |  |  | inactive |
| > 64 |  |  | 420 | 32 | CN(C)CC(CN(C)C)NC(=O)COc1ccc2sc(CNc3nncc(-c4c(Cl)cccc4Cl)n3)nc2c1 |  |  | inactive |
| > 64 | 1 | 2 | 1 |  | O=C(COc1ccc2sc(CNc3nncc(-c4c(Cl)cccc4Cl)n3)nc2c1)NO |  |  |  |
